Results from ChEMBL document CHEMBL1137761, “Synthesis and activity evaluation of phenylurea derivatives as potent antitumor agents” (Bioorg Med Chem, 2009).
The source made the active and inactive calls. No cut-off for these calls is given here.

Experiments:
CCRF-CEM [1] = assay: Cytotoxicity against human CEM cells after 72 hrs by MTT assay; type: functional, cell-based
Procedure, shortened: (§1)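 Cells kept in RPMI-1640 with 10% heat-inactivated FCS plus penicillin/streptomycin at 37 °C, 5% CO2. Seeded at 1 × 10^5 cells per well and treated at 0.001–100 µM for 72 h at 37 °C. Viability read by MTT. IC50 was the concentration killing 50% relative to untreated controls, by non-linear regression. Duplicate wells, three independent experiments.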

CCRF-CEM [2] = assay: Cell cycle arrest in human CEM cells assessed as accumulation at G2/M phase at 3.2 uM after 18 hrs by flow cytometry; type: functional
Procedure, shortened: (§2)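 CEM cells grown in RPMI-1640 with 10% heat-inactivated FCS at 37 °C, 5% CO2, exposed to compound for 18 h at 37 °C. Fixed in 70% ethanol 18 h at 4 °C, RNase A (50 µg/ml) 0.5 h at 37 °C, then propidium iodide (final 50 µg/ml) 0.5 h at 4 °C. Flow cytometry on 10^4 cells per sample gave phase distribution.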

CCRF-CEM [3] = assay: Cell cycle arrest in human CEM cells assessed as accumulation at S phase at 3.2 uM after 18 hrs by flow cytometry; type: functional; procedure, shortened: as §2
CCRF-CEM [4] = assay: Induction of apoptosis in human CEM cells at 3.2 uM after 18 hrs by flow cytometry; type: functional
Procedure, shortened: (§3)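 CEM cells exposed 18 h at 37 °C, then ethanol-fixed, RNase-treated and stained with propidium iodide (final 50 µg/ml). Flow cytometry on 10^4 cells per sample. Dead cells were scored as the population left of the G1/G0 peak, reflecting DNA degradation, and reported as percent.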

CCRF-CEM [5] = assay: Cell cycle arrest in human CEM cells assessed as accumulation at G0/G1 phase at 3.2 uM after 18 hrs by flow cytometry; type: functional; procedure, shortened: as §2
CCRF-CEM [6] = assay: Cell cycle arrest in human CEM cells assessed as accumulation at G2/M phase at 6.4 uM after 18 hrs by flow cytometry; type: functional; conditions: in the assay text read “10 uM” for “6.4 uM”; procedure, shortened: as §2
Bos taurus [7] = species on record: Bos taurus; assay: Inhibition of calf brain beta-tubulin polymerization at 10 uM after 30 mins by spectrophotometry
Procedure, shortened: (§4)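 Calf brain tubulin (100 µL at 1 mg/ml) was mixed with 400 µL buffer: 0.1 M MES, 1 mM EGTA, 0.5 mM MgCl2, 0.1 mM EDTA, 2.5 M glycerol. Compound or solvent control was added, then GTP to a final 1 mM. OD340 was read at 0 min (baseline) and at 30 min, with assembly at room temperature.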

CCRF-CEM [8] = assay: Induction of apoptosis in human CEM cells at 6.4 uM after 18 hrs by flow cytometry; type: functional; conditions: in the assay text read “10 uM” for “6.4 uM”; procedure, shortened: as §3
CCRF-CEM [9] = assay: Cell cycle arrest in human CEM cells assessed as accumulation at S phase at 6.4 uM after 18 hrs by flow cytometry; type: functional; conditions: in the assay text read “10 uM” for “6.4 uM”; procedure, shortened: as §2
CCRF-CEM [10] = assay: Cell cycle arrest in human CEM cells assessed as accumulation at G0/G1 phase at 6.4 uM after 18 hrs by flow cytometry; type: functional; conditions: in the assay text read “10 uM” for “6.4 uM”; procedure, shortened: as §2
PC-3 = assay: Cytotoxicity against human PC3 cells after 72 hrs by MTT assay; type: functional, cell-based; conditions: PC-3, 72 h; procedure, shortened: as §1
CCRF-CEM [11] = assay: Cytotoxicity against human CEM cells after 24 hrs by MTT assay; type: functional, cell-based
Procedure, shortened: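 CEM cells treated at a range of concentrations for 24 h. Cell death measured by MTT.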

MIA PaCa-2 = assay: Cytotoxicity against human MIAPaCa2 cells after 72 hrs by MTT assay; type: functional, cell-based; conditions: MIA PaCa-2, 72 h; procedure, shortened: as §1
CCRF-CEM [12] = assay: Cell cycle arrest in human CEM cells assessed as accumulation at S phase at 10 uM after 18 hrs by flow cytometry; type: functional; conditions: in the assay text read “6.4 uM” for “10 uM”; procedure, shortened: as §2
CCRF-CEM [13] = assay: Induction of apoptosis in human CEM cells at 10 uM after 18 hrs by flow cytometry; type: functional; conditions: in the assay text read “6.4 uM” for “10 uM”; procedure, shortened: as §3
Daudi = assay: Cytotoxicity against human Daudi cells after 72 hrs by MTT assay; type: functional, cell-based; procedure, shortened: as §1
Bel-7402 = assay: Cytotoxicity against human Bel7402 cells after 72 hrs by MTT assay; type: functional, cell-based; conditions: Bel-7402, 72 h; procedure, shortened: as §1
Bos taurus [14] = species on record: Bos taurus; assay: Inhibition of calf brain beta-tubulin polymerization at 6.4 uM after 30 mins by spectrophotometry; procedure, shortened: as §4
CCRF-CEM [15] = assay: Cell cycle arrest in human CEM cells assessed as accumulation at G0/G1 phase at 10 uM after 18 hrs by flow cytometry; type: functional; conditions: in the assay text read “6.4 uM” for “10 uM”; procedure, shortened: as §2
DU-145 = assay: Cytotoxicity against human DU145 cells after 72 hrs by MTT assay; type: functional, cell-based; conditions: DU-145, 72 h; procedure, shortened: as §1
CCRF-CEM [16] = assay: Cell cycle arrest in human CEM cells assessed as accumulation at G2/M phase at 10 uM after 18 hrs by flow cytometry; type: functional; conditions: in the assay text read “6.4 uM” for “10 uM”; procedure, shortened: as §2
[17] = Cytotoxicity against human DND1A cells after 72 hrs by MTT assay; type: functional, cell-based; procedure, shortened: as §1
MCF7 = assay: Cytotoxicity against human MCF7 cells after 72 hrs by MTT assay; type: functional, cell-based; conditions: MCF7, 72 h; procedure, shortened: as §1
LoVo = assay: Cytotoxicity against human LoVo cells after 72 hrs by MTT assay; type: functional, cell-based; procedure, shortened: as §1
CCRF-CEM [18] = assay: Cell cycle arrest in human CEM cells assessed as accumulation at G0/G1 phase at 3.3 uM after 18 hrs by flow cytometry; type: functional; procedure, shortened: as §2
CCRF-CEM [19] = assay: Cell cycle arrest in human CEM cells assessed as accumulation at S phase at 3.3 uM after 18 hrs by flow cytometry; type: functional; procedure, shortened: as §2
CCRF-CEM [20] = assay: Cell cycle arrest in human CEM cells assessed as accumulation at G2/M phase at 3.3 uM after 18 hrs by flow cytometry; type: functional; procedure, shortened: as §2
Bos taurus [21] = species on record: Bos taurus; assay: Inhibition of calf brain beta-tubulin polymerization at 3.3 uM after 30 mins by spectrophotometry; procedure, shortened: as §4
CCRF-CEM [22] = assay: Induction of apoptosis in human CEM cells at 3.3 uM after 18 hrs by flow cytometry; type: functional; procedure, shortened: as §3

CC(Br)C(=O)Nc1cccc(NC(=O)NC=O)c1 (centres undefined) gave an IC50 (CCRF-CEM [1]) of 10200 nM.

For CC(Br)C(=O)Nc1cccc(NC(=O)NC(=O)CCCl)c1 (centres undefined), the IC50 (CCRF-CEM [1]) was 2050 nM.

For CC(Br)C(=O)Nc1cccc(C(=O)NC(N)=O)c1 (centres undefined), the Activity (CCRF-CEM [2]) was 63.2%, the Activity (CCRF-CEM [3]) was 25.3% and the Activity (CCRF-CEM [4]) was 9.5%. It also gave an Activity (CCRF-CEM [5]) of 2% and an IC50 (CCRF-CEM [1]) of 1470 nM.

For CC(=O)NC(=O)Nc1cccc(NC(=O)CBr)c1, the IC50 (CCRF-CEM [1]) was 3200 nM.

CC(Br)C(=O)NC(=O)Nc1cccc(NC(=O)C(C)Br)c1 (centres undefined) showed an IC50 (CCRF-CEM [1]) of 1340 nM.

In the case of O=C(CI)Nc1cccc(NC(=O)NCCCl)c1, the Activity (CCRF-CEM [6]) is reported as 2.6%, the inhibition (Bos taurus [7]) is reported as “inactive” and the Activity (CCRF-CEM [8]) is reported as 33.2%. It also gave an Activity (CCRF-CEM [9]) of 30.1%, an Activity (CCRF-CEM [10]) of 34.1% and an IC50 (CCRF-CEM [1]) of 100 nM.

Work on CC(=O)NC(=O)Nc1cccc(NC(=O)C(C)Br)c1 (centres undefined) yielded an IC50 (CCRF-CEM [1]) of 10600 nM.

In the case of COc1cc(NC(=O)Nc2cccc(NC(=O)CBr)c2)cc(OC)c1OC, the IC50 (CCRF-CEM [1]) is reported as 1000 nM.

With O=C(CBr)Nc1cccc(NC(=O)NCCCl)c1 the IC50 (CCRF-CEM [1]) was 770 nM.

For O=C(CBr)NC(=O)Nc1cccc(NC(=O)CBr)c1, the IC50 (PC-3) was over 100000 nM, the Activity (CCRF-CEM [11]) was “Dose-dependent effect” and the IC50 (MIA PaCa-2) was 2810 nM. It also gave an Activity (CCRF-CEM [12]) of 13.7%, an Activity (CCRF-CEM [13]) of 24.8% and an IC50 (Daudi) of 380 nM. The IC50 (Bel-7402) was 4070 nM, the inhibition (Bos taurus [14]) was “inactive” and the Activity (CCRF-CEM [15]) was 48.3%. The IC50 (DU-145) was 1280 nM, the Activity (CCRF-CEM [16]) was 13.2% and the IC50 [17] was 510 nM. The IC50 (CCRF-CEM [1]) was 560 nM, the IC50 (MCF7) was 590 nM and the IC50 (LoVo) was 1990 nM.

With O=CNC(=O)Nc1cccc(NC(=O)CBr)c1 the Activity (CCRF-CEM [18]) was 33.5%, the Activity (CCRF-CEM [19]) was 12.9% and the Activity (CCRF-CEM [20]) was 2%. For the same molecule, the inhibition (Bos taurus [21]) was “inactive”, the Activity (CCRF-CEM [22]) was 52.6% and the IC50 (CCRF-CEM [1]) was 850 nM.

O=C(CBr)Nc1cccc(NC(=O)Nc2ccccc2)c1 showed an IC50 (CCRF-CEM [1]) of 860 nM.

For O=C(CCCl)NC(=O)Nc1cccc(NC(=O)CBr)c1, the IC50 (CCRF-CEM [1]) was 1900 nM.

CC(Br)C(=O)Nc1cccc(NC(=O)NCCCl)c1 (centres undefined) showed an IC50 (CCRF-CEM [1]) of 22700 nM.

For NC(=O)NC(=O)c1cccc(NC(=O)CBr)c1, the IC50 (CCRF-CEM [1]) was 725 nM.

In the case of COc1cc(NC(=O)Nc2cccc(NC(=O)C(C)Br)c2)cc(OC)c1OC (centres undefined), the IC50 (CCRF-CEM [1]) is reported as 3990 nM.
